Legend:
[1] = target: 3',5'-cyclic-AMP phosphodiesterase 4D (Homo sapiens, UniProt Q08499); test: Inhibition of human U-937 cells derived PDE4D using [3H] cAMP as substrate measured after 30 mins
In short: (§1)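 Enzyme from human monocyte-derived U937 cells, stored at −20 °C and diluted in triple-distilled water containing BSA. Substrate was [3H]cAMP (300,000 dpm/assay) in 100 mmol/L Tris-HCl pH 8.0 with 5 mmol/L EGTA. Compound added in DMSO. Incubation 30 min at 30 °C. Duplicates run at several compound concentrations.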

Homo sapiens = species on record: Homo sapiens; test: Selectivity ratio of IC50 for inhibition of human U937 cells derived PDE4D to inhibition of human U937 cells derived PDE4B
[2] = target: T1, 3',5'-cyclic-AMP phosphodiesterase 4B (Homo sapiens, UniProt Q07343); test: Inhibition of PDE4B in human PBMC assessed as reduction in LPS-induced TNFalpha release preincubated for 30 mins followed by LPS stimulation and measured after 18 hrs by TR-FRET assay
In short: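 Human PBMCs from buffy coats, blood first diluted 1:1 with saline, isolated on Lymphoprep. Compound pre-incubation 30 min, then LPS stimulation for 18 h. IC50 reported.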

[3] = target: T1, 3',5'-cyclic-AMP phosphodiesterase 4B; test: Inhibition of human U-937 cells derived PDE4B using [3H] cAMP as substrate measured after 30 mins; in short: as §1
Mus musculus = test: Antiinflammatory activity in LPS induced Swiss albino mouse model of sepsis assessed as inhibition of TNFalpha production at 10 mg/kg, po preincubated for 30 mins followed by LPS stimulation and measured after 90 mins by ELISA relative to control; assay type: functional; conditions: 2 h, time 120 min
In short: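 Female Swiss albino mice, weight-matched, n = 6 per group, fasted 20 h with water available. Oral dosing in 0.5% Tween 80 / 0.25% sodium carboxymethylcellulose, with vehicle-only controls. 500 µg E. coli LPS (B4) in phosphate buffer given i.p. 30 min later. Retro-orbital bleed 90 min after LPS. Serum spun 4000 rpm for 20 min, held at 4 °C overnight, then TNF-α measured by mouse ELISA kit.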

Rattus norvegicus = test: Antiinflammatory activity in LPS induced Sprague-Dawley rat model of asthma and COPD assessed as inhibition of neutrophilia at 10 mg/kg, po preincubated for 30 mins followed by LPS stimulation and measured after 6 hrs relative to control; assay type: functional; conditions: time 6.5 hrs
In short: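 Male Sprague Dawley rats, acclimatized one week and randomized by body weight, n = 6 per group. Compound given orally, suspended in 0.25% sodium carboxymethylcellulose, half an hour before LPS exposure. Bronchoalveolar lavage done 6 h after LPS. Total cell count and differential leukocyte count compared with control.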

T1 sequence (Q07343 whole entry): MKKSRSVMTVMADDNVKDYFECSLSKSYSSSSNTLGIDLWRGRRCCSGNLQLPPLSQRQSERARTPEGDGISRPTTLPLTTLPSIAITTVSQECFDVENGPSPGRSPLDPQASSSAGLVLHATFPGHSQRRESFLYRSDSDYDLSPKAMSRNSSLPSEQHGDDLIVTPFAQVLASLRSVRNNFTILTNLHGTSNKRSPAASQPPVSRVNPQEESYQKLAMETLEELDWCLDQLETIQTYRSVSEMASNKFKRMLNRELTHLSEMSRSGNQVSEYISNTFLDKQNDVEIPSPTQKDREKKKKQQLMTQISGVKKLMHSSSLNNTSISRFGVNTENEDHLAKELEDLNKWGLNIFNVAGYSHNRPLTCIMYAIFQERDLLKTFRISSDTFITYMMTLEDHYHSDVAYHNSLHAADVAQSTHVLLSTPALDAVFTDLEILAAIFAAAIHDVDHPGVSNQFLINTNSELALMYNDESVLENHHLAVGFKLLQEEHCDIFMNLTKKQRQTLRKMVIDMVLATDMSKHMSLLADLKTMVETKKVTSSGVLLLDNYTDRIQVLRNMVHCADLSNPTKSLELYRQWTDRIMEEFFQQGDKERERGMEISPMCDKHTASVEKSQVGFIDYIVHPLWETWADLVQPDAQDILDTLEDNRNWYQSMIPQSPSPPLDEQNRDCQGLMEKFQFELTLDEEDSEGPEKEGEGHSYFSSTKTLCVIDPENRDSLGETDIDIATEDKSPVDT
Chain of 3',5'-cyclic-AMP phosphodiesterase 4D (Q08499 whole entry): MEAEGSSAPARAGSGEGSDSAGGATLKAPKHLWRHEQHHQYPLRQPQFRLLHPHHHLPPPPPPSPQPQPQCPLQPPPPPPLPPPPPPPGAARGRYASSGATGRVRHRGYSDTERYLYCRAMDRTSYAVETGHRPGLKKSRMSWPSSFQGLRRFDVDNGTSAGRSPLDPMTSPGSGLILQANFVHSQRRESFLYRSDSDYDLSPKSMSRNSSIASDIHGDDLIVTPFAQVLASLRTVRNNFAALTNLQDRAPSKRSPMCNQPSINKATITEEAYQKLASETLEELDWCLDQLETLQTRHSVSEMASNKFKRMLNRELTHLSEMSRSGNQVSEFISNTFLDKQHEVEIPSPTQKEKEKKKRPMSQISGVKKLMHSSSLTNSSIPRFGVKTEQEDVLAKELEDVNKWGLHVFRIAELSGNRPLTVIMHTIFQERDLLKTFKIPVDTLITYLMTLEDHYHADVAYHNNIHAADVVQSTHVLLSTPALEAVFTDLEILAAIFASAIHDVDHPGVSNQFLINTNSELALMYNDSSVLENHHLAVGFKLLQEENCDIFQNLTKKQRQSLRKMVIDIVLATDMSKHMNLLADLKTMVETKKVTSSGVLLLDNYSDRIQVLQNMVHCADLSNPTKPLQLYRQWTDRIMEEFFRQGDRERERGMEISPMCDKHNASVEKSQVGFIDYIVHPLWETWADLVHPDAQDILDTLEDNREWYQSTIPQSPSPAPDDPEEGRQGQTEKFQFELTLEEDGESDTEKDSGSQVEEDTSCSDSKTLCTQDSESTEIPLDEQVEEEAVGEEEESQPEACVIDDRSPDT

Row | Structure (SMILES) | IC50 [1] | Ratio IC50 (Homo sapiens) | IC50 [2] | IC50 [3] | inhibition in vivo at 10 mg/kg (Mus musculus) | inhibition in vivo at 10 mg/kg (Rattus norvegicus)
1 | Cc1ccc(-c2nc(C(=O)N3CCS/C3=N/C#N)co2)cc1 | 66.9 µM | 7.27 | 35.2 µM | 9.2 µM |  | 
2 | N#C/N=C1/SCCN1C(=O)c1ccc(-c2ccc(F)cc2)o1 | 55.7 µM | 4.93 | 29.8 µM | 11.3 µM |  | 
3 | N#C/N=C1/SCCN1C(=O)c1ccc(-c2ccccc2Cl)o1 |  |  | 123 µM | 62.8 µM |  | 
4 | N#C/N=C1/SCCN1Cc1ccc(-c2ccc(Br)cc2)o1 |  |  | 156 µM | 52.7 µM |  | 
5 | COc1ccc(-c2ccc(CN3CCS/C3=N/C#N)o2)cc1 | 32.8 µM | 3.42 | 36.8 µM | 9.6 µM | 31.2% | 28.7%
6 | N#C/N=C1/SCCN1C(=O)c1ccc(-c2ccccc2)o1 |  |  | 170 µM | 111 µM |  | 
7 | N#C/N=C1/SCCN1C(=O)c1coc(-c2cccc(Cl)c2)n1 | 102 µM | 5.66 | 62.5 µM | 18.1 µM |  | 
8 | N#C/N=C1/SCCN1C(=O)c1ccc(-c2ccccc2F)o1 |  |  | 110 µM | 62.4 µM |  | 
9 | N#C/N=C1/SCCN1Cc1ccc(-c2ccc(F)cc2)o1 | 111 µM | 5.85 | 45.8 µM | 18.9 µM |  | 
10 | N#C/N=C1/SCCN1C(=O)c1coc(-c2ccc(Br)cc2)n1 |  |  | 131 µM | 46.7 µM |  | 
11 | COc1ccc(C2CNC(=O)C2)cc1OC1CCCC1 (stereo not drawn) [ROLIPRAM] |  |  |  |  | 45.3% | 36.8%
12 | N#C/N=C1/SCCN1C(=O)c1ccc(-c2cccc(F)c2)o1 |  |  | 72.6 µM | 37.8 µM |  | 
13 | N#C/N=C1/SCCN1C(=O)c1ccc(-c2ccc(Cl)cc2)o1 | 26.4 µM | 4 | 35.6 µM | 6.6 µM |  | 
14 | N#C/N=C1/SCCN1Cc1ccc(-c2c(F)cccc2F)o1 | 160 µM | 3.49 | 82.3 µM | 45.7 µM |  | 
15 | N#C/N=C1/SCCN1Cc1ccc(-c2ccc(Cl)cc2)o1 | 58.3 µM | 3.71 | 44.2 µM | 15.7 µM |  | 
16 | N#C/N=C1/SCCN1C(=O)c1coc(-c2ccccc2)n1 |  |  | 142 µM | 71.2 µM |  | 
17 | N#C/N=C1/SCCN1C(=O)c1ccc(-c2ccc(Br)cc2)o1 |  |  | 139 µM | 49.6 µM |  | 

Row | Structure (SMILES) | IC50 [1] | Ratio IC50 (Homo sapiens) | IC50 [2] | IC50 [3] | inhibition in vivo at 10 mg/kg (Mus musculus) | inhibition in vivo at 10 mg/kg (Rattus norvegicus)
18 | N#C/N=C1/SCCN1C(=O)c1coc(-c2ccccc2F)n1 |  |  | 92.8 µM | 52.8 µM |  | 
19 | N#C/N=C1/SCCN1C(=O)c1ccc(-c2c(F)cccc2F)o1 | 88.6 µM | 4.01 | 60.1 µM | 22.1 µM |  | 
20 | COc1ccc(-c2ccc(C(=O)N3CCS/C3=N/C#N)o2)cc1 | 18.7 µM | 6.68 | 15.3 µM | 2.8 µM | 40.5% | 33.8%
21 | N#C/N=C1/SCCN1C(=O)c1coc(-c2cccc(F)c2)n1 |  |  | 64.3 µM | 27.6 µM |  | 
22 | N#C/N=C1/SCCN1Cc1ccc(-c2ccccc2)o1 |  |  | 199 µM | 162 µM |  | 
23 | N#C/N=C1/SCCN1C(=O)c1ccc(-c2cccc(Cl)c2)o1 | 99.8 µM | 3.39 | 74.3 µM | 29.4 µM |  | 
24 | COc1ccc(-c2nc(C(=O)N3CCS/C3=N/C#N)co2)cc1 | 15.7 µM | 11.2 | 11.8 µM | 1.4 µM | 52.6% | 42.1%
25 | N#C/N=C1/SCCN1Cc1ccc(-c2cccc(Cl)c2)o1 |  |  | 89.7 µM | 62.8 µM |  | 
26 | N#C/N=C1/SCCN1Cc1ccc(-c2ccccc2Cl)o1 |  |  | 149 µM | 102 µM |  | 
27 | N#C/N=C1/SCCN1C(=O)c1coc(-c2c(F)cccc2F)n1 | 98.7 µM | 6.06 | 49.3 µM | 16.3 µM |  | 
28 | N#C/N=C1/SCCN1C(=O)c1coc(-c2ccc(F)cc2)n1 | 45.9 µM | 6.75 | 22.1 µM | 6.8 µM |  | 
29 | Cc1ccc(-c2ccc(CN3CCS/C3=N/C#N)o2)cc1 | 121 µM | 6.04 | 53.9 µM | 20.1 µM |  | 
30 | N#C/N=C1/SCCN1C(=O)c1coc(-c2ccc(Cl)cc2)n1 | 26.8 µM | 7.44 | 27.2 µM | 3.6 µM |  | 
31 | N#C/N=C1/SCCN1C(=O)c1coc(-c2ccccc2Cl)n1 |  |  | 101 µM | 40.3 µM |  | 
32 | N#C/N=C1/SCCN1Cc1ccc(-c2cccc(F)c2)o1 |  |  | 89.5 µM | 59.7 µM |  | 
33 | Cc1ccc(-c2ccc(C(=O)N3CCS/C3=N/C#N)o2)cc1 | 54.3 µM | 4.34 | 41.3 µM | 12.5 µM |  | 
34 | N#C/N=C1/SCCN1Cc1ccc(-c2ccccc2F)o1 |  |  | 121 µM | 85.6 µM |  | 
